These compounds were tested on Rattus norvegicus (assay: Suppression of capsaicin-induced bladder contraction in iv dosed Sprague-Dawley rat overactive bladder model).
Type: functional, organism-based
Summary of the method: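 Female Sprague–Dawley rats anesthetized with urethane (1.0 g/kg ip) and bladder catheterized via the urethra, with saline infused at 3.0 mL/h for 5 min for basal pressure. Capsaicin 30 μg/kg iv given every 10 min. After stable contractions, test agent or vehicle (20% cremophor EL) given iv, followed by capsaicin again. Reported as % change in contraction. n=4, mean ± SEM; Bartlett's then Williams' test versus vehicle.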

Structure (SMILES)	Activity
CN(CCO)c1ccc(NC(=O)COc2ccc(C(C)(C)C)cc2)cn1	Dose-dependent effect

The compounds below were run on Rattus norvegicus (assay: Reduction of cyclophosphamide-induced voiding frequency in iv dosed Sprague-Dawley rat cystitis and pollakiuria model measured for 20 mins).
Type: functional, organism-based
Summary of the method: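 Female Sprague–Dawley rats given cyclophosphamide 150 mg/kg ip. Bladder catheter implanted 4 h later, with saline infused at 3.6 mL/h for continuous cystometry. Once voiding frequency was stable, dosed iv with test agent or vehicle (20% cremophor EL). Voids counted for 20 min before and after dosing and expressed as % change. n=4, mean ± SEM; Bartlett's then Williams' test versus vehicle.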

Structure (SMILES)	Activity
CN(CCO)c1ccc(NC(=O)COc2ccc(C(C)(C)C)cc2)cn1	Dose-dependent effect

What follows are compounds tested against Transient receptor potential cation channel subfamily V member 1 (Homo sapiens, UniProt Q8NER1) (assay: Antagonist activity at human TRPV1 transfected in CHOK1 cells assessed as inhibition of capsaicin-induced intracellular calcium level measured for 120 secs by FLIPR analysis).
Type: cell-based, CHO-K1
Summary of the method: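 CHO-K1 cells stably expressing hTRPV1, grown to 90% confluency, loaded 90 min at rt with Fluo4-AM (2 μM) in HBSS/20 mM HEPES pH 7.4, then washed three times. Test agent added at various concentrations together with 100 nM capsaicin. Peak fluorescence over 120 s averaged in triplicate. IC50 is the concentration giving 50% inhibition of the capsaicin control response.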

Sequence of Transient receptor potential cation channel subfamily V member 1 (Q8NER1 whole entry): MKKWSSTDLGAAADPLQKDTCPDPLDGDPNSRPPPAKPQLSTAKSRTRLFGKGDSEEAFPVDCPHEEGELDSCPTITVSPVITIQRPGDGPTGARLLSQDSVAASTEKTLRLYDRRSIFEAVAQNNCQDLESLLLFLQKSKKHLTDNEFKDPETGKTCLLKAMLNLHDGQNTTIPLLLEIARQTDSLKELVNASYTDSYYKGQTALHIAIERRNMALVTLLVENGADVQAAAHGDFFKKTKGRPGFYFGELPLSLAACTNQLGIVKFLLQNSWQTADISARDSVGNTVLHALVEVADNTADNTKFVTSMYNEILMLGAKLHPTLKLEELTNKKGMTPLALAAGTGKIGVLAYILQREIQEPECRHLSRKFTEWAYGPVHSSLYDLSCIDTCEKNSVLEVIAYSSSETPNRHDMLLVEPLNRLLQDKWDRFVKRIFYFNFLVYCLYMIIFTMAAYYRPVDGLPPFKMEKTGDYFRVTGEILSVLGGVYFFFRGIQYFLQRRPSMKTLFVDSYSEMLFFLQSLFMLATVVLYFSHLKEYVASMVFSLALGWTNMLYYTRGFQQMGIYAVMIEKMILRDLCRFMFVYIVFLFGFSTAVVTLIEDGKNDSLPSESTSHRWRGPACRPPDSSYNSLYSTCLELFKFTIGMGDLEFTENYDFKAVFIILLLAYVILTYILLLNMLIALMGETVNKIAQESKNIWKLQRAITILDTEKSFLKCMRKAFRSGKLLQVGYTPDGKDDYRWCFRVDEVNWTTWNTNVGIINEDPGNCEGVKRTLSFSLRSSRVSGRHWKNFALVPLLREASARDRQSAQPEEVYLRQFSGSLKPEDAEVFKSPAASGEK

IC50 [nM]	Structure (SMILES)
110	CC(C)c1ccc(OCC(=O)Nc2ccc(N(C)CCO)nc2)cc1
> 10000	CN(CCO)c1ccc(NC(=O)COc2ccc(C(F)(F)F)cc2)cn1
> 10000	CN(CCO)c1ccc(NC(=O)COc2ccccc2)cn1
33	CN(CCO)c1ccc(NC(=O)COc2ccc(C(C)(C)C)cc2)cn1
> 10000	CN(CCO)c1ccc(NC(=O)COc2ccc(C34CC5CC(CC(C5)C3)C4)cc2)cn1
941	CN(CCO)c1ccc(NC(=O)COc2ccc(C(C)(C)C)cc2N2CCCCC2)cn1
2620	CN(CCO)c1ccc(NC(=O)COc2cccc(C(C)(C)C)c2)cn1
583	CCN(C)c1ccc(NC(=O)COc2ccc(C(C)(C)C)cc2)cn1
796	CN(CCO)c1ccc(NC(=O)COc2ccccc2C(C)(C)C)cn1

Second part, the compound before the results:

Structure (SMILES)	IC50 [nM]
CN(CCO)c1ccc(NC(=O)COc2ccc(C(C)(C)C)cc2Br)cn1	86
CN(CCO)c1ccc(NC(=O)COc2ccc(C(C)(C)C)cc2C(C)(C)C)cn1	107
CN(C)c1ccc(NC(=O)COc2ccc(C(C)(C)C)cc2)cn1	59
Cc1cc(NC(=O)COc2ccc(C(C)(C)C)cc2)cnc1N(C)CCO	130
O=C(Nc1ccccc1Br)N[C@H]1CCN(c2ccc(C(F)(F)F)cn2)C1	120
CC(C)(C)c1ccc(OCC(=O)Nc2ccc(N3CCC(O)C3)nc2)cc1 (centres undefined)	516
CC(C)(C)c1ccc(OCC(=O)Nc2ccc(N3CCCC3)nc2)cc1	411
CN(CCO)c1ncc(NC(=O)COc2ccc(C(C)(C)C)cc2)cc1Cl	44

Reference: ChEMBL document CHEMBL2380273, “Discovery of potent transient receptor potential vanilloid 1 antagonists: design and synthesis of phenoxyacetamide derivatives” (Bioorg Med Chem Lett, 2013)
